Series [1] concerns the target T1, Free fatty acid receptor 1 (Homo sapiens, UniProt O14842). Briefly: Agonist activity at human GPR40 receptor expressed in HEK293 cells assessed as increase in intracellular calcium flux after 2.5 hrs measured over 3 mins by calcium 4 dye-based FLIPR assay relative to linoleic acid. Format: functional, cell-based. The gist of the method: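 Human GPR40 calcium flux was read on FLIPR. Percent stimulation is expressed against the response to 100 uM linoleic acid.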

A short description of series [2]: Dissociation constant, pKa of the compound. It is filed as physicochemical.
Series [3] is described as follows: Metabolic stability in rat microsomes assessed as compound metabolized after 30 mins. The following applies: read-out: Drug metabolism. It is filed as ADME, Microsome. The gist of the method: (§1)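 Compound incubated 30 min with liver microsomes from mouse, rat, dog or human. Percent of compound metabolized recorded, as mean (SEM, n).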
A short description of series [4]: Metabolic stability in dog microsomes assessed as compound metabolized after 30 mins. It is filed as ADME, Canis lupus familiaris, Microsome. The settings on record: read-out: Drug metabolism. The gist of the method:
as §1

Series [5] is described as follows: Intrinsic clearance in human microsomes. It is filed as ADME, Microsome.
Series [6] can be described thus: Clearance in type 2 diabetes patient. It is filed as ADME. The following applies: human, in vivo.
A short description of series [7]: Volume of distribution in type 2 diabetes patient. It is filed as ADME. The settings on record: human, in vivo.
The nature of series [8]: Aqueous solubility of the compound at pH 7.4. It is filed as physicochemical. Put shortly:
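Solubility was measured by DMSO/aqueous precipitation at pH 7.4 and reported as the last soluble concentration.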

In series [9] the test system is Rattus norvegicus. The series is described as follows: Antidiabetic activity in po dosed Zucker fa/fa rat assessed as reduction in blood glucose AUC administered daily for 21 days followed by OGTT at 1 hr after compound dosing and measured 60 mins post glucose challenge by oral glucose tolerance test. Format: functional.
Series [10] is described as follows: Drug metabolism in rat hepatocytes assessed as O-dealkylation. It is filed as ADME, cell-based, Hepatocyte.
A short description of series [11]: Drug metabolism in rat hepatocytes assessed as oxidation. It is filed as ADME, cell-based, Hepatocyte.
A short description of series [12]: Drug metabolism in rat hepatocytes assessed as glucuronidation. Format: ADME, cell-based, Hepatocyte.
The nature of series [13]: Drug metabolism in mouse hepatocytes assessed as O-dealkylation. Format: ADME, cell-based, Hepatocyte.
A short description of series [14]: Drug metabolism in mouse hepatocytes assessed as oxidation. Format: ADME, cell-based, Hepatocyte.
Series [15] is described as follows: Drug metabolism in mouse hepatocytes assessed as glucuronidation. Format: ADME, cell-based, Hepatocyte.
Series [16] can be described thus: Drug metabolism in dog hepatocytes assessed as O-dealkylation. Format: ADME, cell-based, Canis lupus familiaris, Hepatocyte.
Series [17] in a line: Drug metabolism in dog hepatocytes assessed as oxidation. It is filed as ADME, cell-based, Canis lupus familiaris, Hepatocyte.
Series [18] can be described thus: Drug metabolism in dog hepatocytes assessed as glucuronidation. It is filed as ADME, cell-based, Canis lupus familiaris, Hepatocyte.
The test system of series [19] is Rattus norvegicus. Briefly: Antidiabetic activity in Zucker fa/fa rat assessed as reduction in blood glucose AUC at 1 mg/kg, po administered for 1 day followed by OGTT at 1 hr after compound dosing and measured 60 mins post glucose challenge by oral glucose tolerance test. Format: functional, organism-based.
In series [20] the target is T1, Free fatty acid receptor 1. The series is described as follows: Competitive displacement of [3H]-TAK-875 from full length human recombinant GPR40 expressed in HEK293 cell membranes after 2 hrs by scintillation counting. The gist of the method:
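Binding was measured as competitive inhibition of [3H]-TAK875 (fasiglifam) binding to membranes from cells overexpressing recombinant human GPR40. Ki is reported with SEM and n.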

Series [21] addresses T1, Free fatty acid receptor 1. The series is described as follows: Agonist activity at human GPR40 receptor expressed in HEK293 cells assessed as increase in intracellular calcium flux after 2.5 hrs measured over 3 mins by calcium 4 dye-based FLIPR assay. It is filed as functional, cell-based. The gist of the method:
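Calcium flux was read by FLIPR in cells carrying recombinant human GPR40. Percent stimulation is relative to the response to 100 µM linoleic acid. EC50 is reported with SEM and n.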

A short description of series [22]: Intrinsic clearance in human hepatocytes. Format: ADME, cell-based, Hepatocyte.
A short description of series [23]: Drug metabolism in rat hepatocytes assessed as desmethylation. It is filed as ADME, cell-based, Hepatocyte.
Series [24] in a line: Drug metabolism in mouse hepatocytes assessed as desmethylation. It is filed as ADME, cell-based, Hepatocyte.
Series [25] is described as follows: Drug metabolism in dog hepatocytes assessed as desmethylation. It is filed as ADME, cell-based, Canis lupus familiaris, Hepatocyte.
Series [26] in a line: Lipophilicity, log P of the compound. It is filed as physicochemical. The settings on record: octanol/water.
The nature of series [27]: Metabolic stability in mouse microsomes assessed as compound metabolized after 30 mins. It is filed as ADME, Microsome. The settings on record: read-out: Drug metabolism. The gist of the method: as §1
The nature of series [28]: Metabolic stability in human microsomes assessed as compound metabolized after 30 mins. Format: ADME, Microsome. The settings on record: read-out: Drug metabolism. The gist of the method:
as §1

Series [29] in a line: Drug metabolism in rat hepatocytes assessed as N-dealkylation. It is filed as ADME, cell-based, Hepatocyte.
A short description of series [30]: Drug metabolism in mouse hepatocytes assessed as N-dealkylation. Format: ADME, cell-based, Hepatocyte.
The nature of series [31]: Drug metabolism in dog hepatocytes assessed as N-dealkylation. It is filed as ADME, cell-based, Canis lupus familiaris, Hepatocyte.

In brackets after ≈: the same amount, converted by molar mass. Activity calls are given as the source filed them. The rule behind the calls is not given here.

T1 sequence (O14842 whole entry): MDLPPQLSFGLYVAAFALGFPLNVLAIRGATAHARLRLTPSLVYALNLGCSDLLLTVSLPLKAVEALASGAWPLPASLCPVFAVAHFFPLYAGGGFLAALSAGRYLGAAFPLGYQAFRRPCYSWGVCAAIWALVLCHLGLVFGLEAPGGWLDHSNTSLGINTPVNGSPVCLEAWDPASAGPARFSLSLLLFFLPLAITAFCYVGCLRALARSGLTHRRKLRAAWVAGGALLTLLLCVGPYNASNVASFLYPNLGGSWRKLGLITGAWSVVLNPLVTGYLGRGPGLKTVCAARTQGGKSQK

In the case of `CC#C[C@@H](CC(=O)O)c1ccc(OCc2ccc(CN3CCC4(C=Cc5ccccc54)CC3)cc2)cc1` [LY2881835], the %max in series [1] was determined as 62%. Also, the pKa in [2] lay within 4.1 to 8.1. Besides, the metabolised at 0.5 h in series [3] was determined as 64%; in series [4], 65%. The same molecule returned a K in [5] of 0.033 h⁻¹. The molecule further showed a clearance in [6] of 183 mL/min. For the same molecule, the Vd in series [7] came to 111 L. In [8], the solubility was in the range of 61 to 80 µM (≈ 30 to 39.3 µg/mL). For the same molecule, the ED90 with Rattus norvegicus [9] was found to be 1 mg/kg. The Drug metabolism entry in [10], in series [11], in series [12], in [13], in series [14] and in [15] was “Metabolite_Detected” each time. Also, the Drug metabolism entry in series [16], in [17] and in [18] was “Metabolite_Detected” in each case. For the same molecule, the result in the series on Rattus norvegicus [19] was Active.
In the case of `CC#C[C@@H](CC(=O)O)c1ccc(OCc2ccc(CN3CCCc4cccc(OC)c43)s2)cc1`, in [20], the Ki was 27 nM. Moreover, the EC50 in [21] turned out to be 3 nM. Further, the %max in series [1] is 51%. The molecule also gave a pKa in series [2] of 3.4 to 6. For the same molecule, the metabolised at 0.5 h in series [3] turned out to be 62%; in [4] it was 18%. The values for the K in [5] and in series [22] were 0.0048 h⁻¹ and 0.17 h⁻¹, respectively. In addition, the clearance in series [6] was 183 to 233 mL/min. This molecule registered a Vd in series [7] of 244 to 358 L. The solubility in [8] was > 100 µM. Moreover, in the series with Rattus norvegicus [9], the ED90 was found to be 3.3 mg/kg. Also, the Drug metabolism entry in [12], in [15], in series [18], in series [23], in series [24] and in series [25] was “Metabolite_Detected” each time.
Consider `CC#C[C@@H](CC(=O)O)c1ccc(OCc2ccc(N3CCC4(CCc5ccccc54)CC3)s2)cc1`, for which the Ki in series [20] turned out to be 8.2 nM. The EC50 in [21] stood at 8 nM. The %max in [1] is 50%. The same molecule registered a logP in [26] of 5. The molecule further displayed a pKa in series [2] of 3.4 to 7.9. The metabolised at 0.5 h in series [27] is 98%; in [3], 98%; in series [4], 93%; in [28], 44%. Moreover, the K in [5] was found to be 0.109 h⁻¹; in series [22], 0.23 h⁻¹. The molecule further registered a clearance in [6] of 517 to 717 mL/min. In [7], this molecule yielded a distribution volume (Vd) of 443 to 885 L. The same molecule showed a solubility in series [8] of 70 to 89 µM (≈ 34 to 43.2 µg/mL). Moreover, the ED90 in the series on Rattus norvegicus [9] was 14.2 mg/kg. Also, the Drug metabolism entry in series [11], in [12], in series [14], in series [15], in [17] and in series [18] was “Metabolite_Detected” each time. Further, the Drug metabolism result in [29], in [30] and in [31] was “Metabolite_Detected” in each case.
